From ChEMBL document CHEMBL5653624 (Biochem Pharmacol, 2016)
Activity calls are given as the source filed them. The calls are words filed in the database; no cut-off is given here.

Assays:
HASMC [1] = test: Antiinflammatory activity in HASMC cells assessed as effect on LPS/IFNgamma-induced iNOS gene expression at 2 uM […] and measured after 4 hrs by RT-qPCR analysis; format: functional, cell-based; details: Homo sapiens
In short: (§1)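 HBE cells (passage 73–103) or immortalized hASM cells (2–3 donors, passage 27–35), serum-starved. Then 2 μM RGFP966 for 20 h, with LPS/IFNγ for the last 4 h. Total RNA isolated; RT-qPCR by 2−ΔΔCt, fold change versus LPS/IFNγ control. Mean ± SD of 3–5 independent experiments.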

RAW264.7 [2] = test: Antiinflammatory activity in mouse RAW264.7 cells assessed as effect on LPS/IFNgamma-induced IL-10 gene expression at 1 uM preincubated for 20 hrs followed by LPS/IFNgamma stimulation and measured after 4 hrs by RT-qPCR analysis; format: functional, cell-based; details: time 24.0 hrs
In short: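 RAW 264.7 macrophages in DMEM/10% FBS received 1 μM RGFP966 for 20 h, with LPS/IFNγ for the last 4 h. Washed with cold DPBS, total RNA isolated, integrity checked by 28S/18S. RT-qPCR by comparative Ct (2−ΔΔCt), fold change versus LPS/IFNγ control. Mean ± SD of 3–5 independent experiments.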

HBE = test: Antiinflammatory activity in HBE cells assessed as effect on LPS/IFNgamma-induced IL-12b gene expression at 2 uM […] by RT-qPCR analysis; format: functional, cell-based; details: Homo sapiens; in short: as §1
HASMC [3] = test: Antiinflammatory activity in HASMC cells assessed as effect on LPS/IFNgamma-induced IL-1beta gene expression at 2 uM […] by RT-qPCR analysis; format: functional, cell-based; details: Homo sapiens; in short: as §1
[4] = Toxicity in C57bl/6 mouse precision-cut lung slices assessed as effect on tissue viability up to 10 uM measured after 20 hrs by LDH release assay; format: tissue-based
In short: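 PCLS (250 μm) from male C57bl/6 mice, agarose-filled lungs, washed four times, 3 slices/well at 37 °C 5% CO2; inhibitor at 1 and 10 μM for 20 h. LDH in medium measured on automatic analyzer, expressed relative to maximal release from 3 slices lysed with 1% Triton X-100 (30 min, 37 °C).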

[5] = molecular target: T1, Histone deacetylase 3 (Mus musculus) (UniProt O88895); test: Inhibition of HDAC3 in mouse RAW264.7 cells assessed as effect on histone H4 peptide (GKGGKGLGKGGAKR) acetylation measured after 20 hrs by LC-MS/MS analysis; format: cell-based
T1 sequence (whole entry): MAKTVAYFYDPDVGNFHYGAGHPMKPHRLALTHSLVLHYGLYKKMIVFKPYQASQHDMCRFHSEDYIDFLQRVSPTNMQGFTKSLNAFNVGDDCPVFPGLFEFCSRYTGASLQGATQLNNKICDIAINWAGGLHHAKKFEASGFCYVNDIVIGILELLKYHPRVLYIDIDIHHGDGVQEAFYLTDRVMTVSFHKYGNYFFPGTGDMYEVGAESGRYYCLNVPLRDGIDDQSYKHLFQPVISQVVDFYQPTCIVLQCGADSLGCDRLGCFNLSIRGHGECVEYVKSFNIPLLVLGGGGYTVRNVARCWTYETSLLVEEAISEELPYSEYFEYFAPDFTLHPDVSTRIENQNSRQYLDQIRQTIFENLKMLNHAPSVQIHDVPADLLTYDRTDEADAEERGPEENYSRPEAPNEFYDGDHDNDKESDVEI
In short: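 Histones from RAW 264.7 (20 h treatment) run on 15% SDS-PAGE (7 μg), Coomassie-stained H3/H4 bands excised, destained, and chemically acetylated with acetic anhydride-d6 in 1 M ammonium bicarbonate; endogenous lysine acetylation ratio derived by mass spectrometry from deuterated versus non-deuterated acetyl mass difference.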

RAW264.7 [6] = test: Antiinflammatory activity in LPS/IFNgamma-stimulated mouse RAW264.7 cells assessed as effect on IkappaBalpha mRNA expression preincubated for 20 hrs followed by LPS/IFNgamma stimulation and measured after 4 hrs by RT-qPCR analysis; format: functional, cell-based; details: time 24.0 hrs
RAW264.7 [7] = test: Antiinflammatory activity in LPS/IFNgamma-stimulated mouse RAW264.7 cells assessed as effect on IkappaBalpha expression preincubated for 20 hrs followed by LPS/IFNgamma stimulation and measured after 4 hrs by Western blot analysis; format: functional, cell-based; details: time 24.0 hrs
Lung [8] = test: Antiinflammatory activity in C57bl/6 mouse precision-cut lung slices assessed as effect on LPS/IFNgamma-induced HDAC1 gene expression at 1 to 10 uM preincubated for 20 hrs followed by LPS/IFNgamma stimulation and measured after 4 hrs by RT-qPCR analysis; format: functional, tissue-based; details: dose 1-10 µM, time 24.0 hrs
Lung [9] = test: Antiinflammatory activity in C57bl/6 mouse precision-cut lung slices assessed as effect on LPS/IFNgamma-induced HDAC2 gene expression at 1 to 10 uM preincubated for 20 hrs followed by LPS/IFNgamma stimulation and measured after 4 hrs by RT-qPCR analysis; format: functional, tissue-based; details: dose 1-10 µM, time 24.0 hrs
Lung [10] = test: Antiinflammatory activity in C57bl/6 mouse precision-cut lung slices assessed as effect on LPS/IFNgamma-induced HDAC2 expression at 1 to 10 uM preincubated for 20 hrs followed by LPS/IFNgamma stimulation and measured after 4 hrs by Western blot analysis; format: functional, tissue-based; details: dose 1-10 µM, time 24.0 hrs
Lung [11] = test: Antiinflammatory activity in C57bl/6 mouse precision-cut lung slices assessed as upregulation of LPS/IFNgamma-induced IkappaBalpha gene expression at 1 to 10 uM preincubated for 20 hrs followed by LPS/IFNgamma stimulation and measured after 4 hrs by RT-qPCR analysis; format: functional, tissue-based; details: dose 1-10 µM, time 24.0 hrs
[12] = molecular target: Histone deacetylase 2 (Mus musculus) (UniProt P70288); test: Effect on HDAC2 nuclear localization in LPS/IFNgamma-stimulated mouse RAW264.7 cells preincubated for 20 hrs followed by LPS/IFNgamma stimulation and measured after 1 hr by Hoechst staining based confocal laser scanning microscopy; format: cell-based
Sequence of Histone deacetylase 2 (Mus musculus) (P70288 whole entry): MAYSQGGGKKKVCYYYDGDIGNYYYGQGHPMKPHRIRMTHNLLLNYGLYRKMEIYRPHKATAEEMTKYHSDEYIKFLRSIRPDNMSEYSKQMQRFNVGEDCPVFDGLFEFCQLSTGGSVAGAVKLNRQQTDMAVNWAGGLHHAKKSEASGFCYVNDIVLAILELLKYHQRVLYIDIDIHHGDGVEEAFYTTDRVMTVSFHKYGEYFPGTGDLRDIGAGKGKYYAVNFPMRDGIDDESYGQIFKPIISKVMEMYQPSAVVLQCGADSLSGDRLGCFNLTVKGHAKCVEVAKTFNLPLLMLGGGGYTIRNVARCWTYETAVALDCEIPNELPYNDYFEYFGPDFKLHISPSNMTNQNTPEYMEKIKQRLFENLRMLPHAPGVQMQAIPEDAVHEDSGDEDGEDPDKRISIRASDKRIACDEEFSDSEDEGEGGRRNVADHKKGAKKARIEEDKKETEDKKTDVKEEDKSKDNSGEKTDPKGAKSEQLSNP
In short: (§2)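 RAW 264.7 cells at 20,000 cells/cm2 received 1 μM RGFP966 for 20 h, then 1 h LPS/IFNγ. Fixed in 4% formaldehyde, permeabilized with 0.25% Triton X-100, blocked with 5% BSA. Primary antibodies 2 h at 4 °C, AlexaFluor secondaries 1 h, Hoechst nuclear stain. Confocal imaging at 630×; 4 independent experiments.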

[13] = molecular target: T1, Histone deacetylase 3 (Mus musculus); test: Effect on HDAC3 nuclear localization in LPS/IFNgamma-stimulated mouse RAW264.7 cells preincubated for 20 hrs followed by LPS/IFNgamma stimulation and measured after 1 hr by Hoechst staining based confocal laser scanning microscopy; format: cell-based; in short: as §2
[14] = molecular target: Histone deacetylase 2 (Mus musculus) (UniProt P70288); test: Effect on HDAC2 nuclear localization in LPS/IFNgamma-stimulated mouse RAW264.7 cells preincubated for 20 hrs followed by LPS/IFNgamma stimulation and measured after 1 hr by Western blot analysis; format: cell-based
In short: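 RAW 264.7 cells treated for 20 h, then 1 h LPS/IFNγ, and fractionated into nuclear and cytosolic parts. Fractions immunoblotted, with PARP-1 and β-actin as internal controls. Densitometry with vehicle control set at 100%. Mean ± SD of 3–4 independent experiments.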

- inhibition [5]: inactive
- Activity [12]: inactive
- Activity [13]: inactive
- Activity [14]: inactive
Structure (SMILES): Nc1cc(F)ccc1NC(=O)/C=C/c1cnn(C/C=C/c2ccccc2)c1
- Activity (HASMC [1]): inactive
- Activity (RAW264.7 [2]): inactive
- Activity (HBE): inactive
- Activity (HASMC [3]): inactive
- Activity [4]: Non-Toxic
- Activity (RAW264.7 [6]): inactive
- Activity (RAW264.7 [7]): inactive
- Activity (Lung [8]): inactive
- Activity (Lung [9]): inactive
- Activity (Lung [10]): inactive
- Activity (Lung [11]): Active
